Legend:
Mus musculus [1] = assay: Toxicity in cisplatin-resistant human […] cells xenografted Balb/C mouse assessed as mortality level at 5 mg/kg, iv dosed every 4 days for 4 days; format: organism-based, A2780cisR; set-up: dose 5 mg/kg, route intravenous; conditions: in vivo, 96 h
Procedure, shortened: (§1)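 Female Balb/C or athymic nude mice, 5−6 weeks old, implanted sc in the right flank/armpit with 5 × 10^6 cells in HBSS. Once tumors reached 100 mm3, mice were randomized (6 per group) and dosed with vehicle (2.5% Tween-80, 2.5% ethanol) or drug. Toxicity signs and mortality observed daily. Body weight and caliper tumor volume measured every 2 days.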

[2] = Antitumor activity against mouse C26 cells xenografted in Balb/C mouse assessed as tumor mass changes at 5 mg/kg, iv dosed every 4 days for 4 days; format: functional
Procedure, shortened: (§2)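 Female Balb/c or athymic nude mice, 5–6 weeks old. 5 × 10^6 cells in HBSS implanted sc in the right flank/armpit. Treatment began at tumor volume 100 mm3, 6 mice per group; vehicle was 2.5% Tween-80 and 2.5% ethanol. Tumor volume (π/6 × L × W²) and body weight measured every 2 days. Inhibition = (1 − treated/control tumor weight) × 100%.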

[3] = Antitumor activity against cisplatin-resistant human […] cells xenografted in Balb/C mouse assessed as tumor mass changes at 5 mg/kg, iv dosed every 4 days for 4 days; format: functional, A2780cisR; procedure, shortened: as §2
HepG2 [4] = assay: Antiproliferative activity against human HepG2 cells assessed as inhibition of cell proliferation after 48 hrs by MTT assay; format: functional, cell-based
Procedure, shortened: (§3)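 Cells grown at 37 °C in humidified 5% CO2. K562, C26 and HCT lines in RPMI-1640; other lines in DMEM; both media with 10% FBS, penicillin and streptomycin. 1000 cells/well seeded, incubated overnight, then compound at various doses for 48 h. MTT added for 4 h, formazan dissolved in DMSO, absorbance read at 590 nm. IC50 from dose–response curves, mean ± SEM of at least three independent experiments.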

[5] = Antiproliferative activity against mouse C26 cells assessed as inhibition of cell proliferation after 48 hrs by MTT assay; format: functional, cell-based; conditions: C26, 48 h; procedure, shortened: as §3
[6] = Antiproliferative activity against human DLD1 cells assessed as inhibition of cell proliferation after 48 hrs by MTT assay; format: functional, cell-based; conditions: DLD-1, 48 h; procedure, shortened: as §3
[7] = Antiproliferative activity against human HCT15 cells assessed as inhibition of cell proliferation after 48 hrs by MTT assay; format: functional, cell-based; conditions: HCT-15, 48 h; procedure, shortened: as §3
NCI-H358 = assay: Antiproliferative activity against human NCI-H358 cells assessed as inhibition of cell proliferation after 48 hrs by MTT assay; format: functional, cell-based; conditions: NCI-H358, 48 h; procedure, shortened: as §3
MCF7 = assay: Antiproliferative activity against human MCF7 cells assessed as inhibition of cell proliferation after 48 hrs by MTT assay; format: functional, cell-based; conditions: MCF7, 48 h; procedure, shortened: as §3
[8] = Antiproliferative activity against human A2780S cells assessed as inhibition of cell proliferation after 48 hrs by MTT assay; format: functional, cell-based; conditions: A2780, 48 h
Procedure, shortened: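 Cells grown in DMEM with 10% FBS, penicillin/streptomycin at 37 °C, 5% CO2. 1000 cells/well seeded, incubated overnight, then exposed to various doses for 48 h. MTT added for 4 h, formazan dissolved in DMSO, absorbance read at 590 nm. IC50 = concentration inhibiting proliferation by 50%, mean ± SEM of dose–response curves from at least three independent experiments.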

AGS = assay: Antiproliferative activity against human AGS cells assessed as inhibition of cell proliferation after 48 hrs by MTT assay; format: functional, cell-based; procedure, shortened: as §3
U-251 = assay: Antiproliferative activity against human U251 cells assessed as inhibition of cell proliferation after 48 hrs by MTT assay; format: functional, cell-based; conditions: U-251, 48 h; procedure, shortened: as §3
[9] = Antiproliferative activity against taxol resistant human […] cells assessed as inhibition of cell proliferation after 48 hrs by MTT assay; format: functional, cell-based; conditions: A2780, 48 h; procedure, shortened: as §3
[10] = Antiproliferative activity against taxol resistant human HCT8 cells assessed as inhibition of cell proliferation after 48 hrs by MTT assay; format: functional, cell-based; conditions: HCT-8, 48 h; procedure, shortened: as §3
Mus musculus [11] = assay: Toxicity in mouse C26 cells xenografted Balb/C mouse assessed as body weight changes at 5 mg/kg, iv dosed every 4 days for 4 days; format: organism-based; set-up: dose 5 mg/kg, route intravenous; conditions: in vivo, 96 h
Procedure, shortened: (§4)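 Xenografts: 5 × 10^6 tumour cells injected sc in right armpit/flank of 5−6-week-old female mice; at 100 mm3 tumour volume, randomized (6 per group) and dosed in vehicle of 2.5% Tween-80 and 2.5% ethanol; body weights and caliper tumour volumes recorded every 2 days, toxicity signs and mortality daily.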

Mus musculus [12] = assay: Toxicity in cisplatin-resistant human […] cells xenografted Balb/C mouse assessed as body weight changes at 5 mg/kg, iv dosed every 4 days for 4 days; format: organism-based, A2780cisR; set-up: dose 5 mg/kg, route intravenous; conditions: in vivo, 96 h; procedure, shortened: as §4
Mus musculus [13] = assay: Toxicity in mouse C26 cells xenografted Balb/C mouse assessed as mortality level at 5 mg/kg, iv dosed every 4 days for 4 days; format: organism-based; set-up: dose 5 mg/kg, route intravenous; conditions: in vivo, 96 h; procedure, shortened: as §1
Mus musculus [14] = assay: Toxicity in human A2780S cells xenografted Balb/C mouse assessed as mortality level at 10 mg/kg, iv dosed every 2 days for 8 days; format: organism-based, A2780; set-up: dose 10 mg/kg, route intravenous; conditions: in vivo; procedure, shortened: as §1
Mus musculus [15] = assay: Toxicity in cisplatin-resistant human […] cells xenografted Balb/C mouse assessed as mortality level at 10 mg/kg, iv dosed every 2 days for 7 days; format: organism-based, A2780cisR; set-up: dose 10 mg/kg, route intravenous; conditions: in vivo; procedure, shortened: as §1
Mus musculus [16] = assay: Toxicity in human HepG2 cells xenografted Balb/C mouse assessed as mortality level at 25 mg/kg, po dosed every 2 days for 11 days; format: organism-based; set-up: dose 25 mg/kg, route oral; conditions: in vivo; procedure, shortened: as §1
[17] = Antitumor activity against mouse C26 cells xenografted in Balb/C mouse assessed as tumor mass changes at 10 mg/kg, iv dosed every 2 days for 8 days; format: functional; procedure, shortened: as §2
[18] = Antitumor activity against human A2780S cells xenografted in Balb/C mouse assessed as tumor mass changes at 10 mg/kg, iv dosed every 2 days for 8 days; format: functional, A2780; procedure, shortened: as §2
[19] = Antitumor activity against cisplatin-resistant human […] cells xenografted in Balb/C mouse assessed as tumor mass changes at 10 mg/kg, iv dosed every 2 days for 7 days; format: functional, A2780cisR; procedure, shortened: as §2
HepG2 [20] = assay: Antitumor activity against human HepG2 cells xenografted in Balb/C mouse assessed as tumor mass changes at 25 mg/kg, po dosed every 2 days for 11 days; format: functional; procedure, shortened: as §2
[21] = Solubility in PBS solution by nephelometry; format: physicochemical
Procedure, shortened: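 Maximum soluble concentration in PBS, determined by nephelometry.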

[22] = Toxicity in iv dosed BALB/c mouse; format: organism-based; conditions: in vivo
Procedure, shortened: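 Maximum tolerated dose in BALB/c mice (SPF, 18−22 g, 6−8 weeks, half female and half male). Graded doses given intravenously, n = 4 per dose. Survival and adverse effects recorded every other day after dosing. MTD defined as the largest dose given before one death occurs.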

Rattus norvegicus [23] = assay: Systemic clearance in rat at 3 mg/kg, iv; format: ADME, organism-based; set-up: dose 3 mg/kg, route intravenous; conditions: in vivo
[24] = Volume of distribution at steady state in rat at 3 mg/kg, iv; format: ADME, organism-based; set-up: dose 3 mg/kg, route intravenous; conditions: in vivo, read-out: Vdss
Rattus norvegicus [25] = assay: AUC in rat at 3 mg/kg, iv; format: ADME, organism-based, Plasma; set-up: dose 3 mg/kg, route intravenous; conditions: in vivo
Procedure, shortened: (§5)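 Rat pharmacokinetics; oral and intravenous dosing, with group sizes of 5, 5 and 4 rats. Parameters derived: systemic clearance, volume of distribution, area under the plasma concentration–time curve, maximum plasma concentration and percent oral bioavailability.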

[26] = Cmax in rat at 3 mg/kg, iv; format: ADME, organism-based; set-up: dose 3 mg/kg, route intravenous; conditions: in vivo; procedure, shortened: as §5
[27] = Oral bioavailability in rat at 15 mg/kg; format: ADME, organism-based; conditions: in vivo
Rattus norvegicus [28] = assay: Systemic clearance in rat at 15 mg/kg, po; format: ADME, organism-based; set-up: dose 15 mg/kg, route oral; conditions: in vivo
Rattus norvegicus [29] = assay: Volume of distribution at steady state in rat at 15 mg/kg, po; format: ADME, organism-based; set-up: dose 15 mg/kg, route oral; conditions: in vivo
Rattus norvegicus [30] = assay: AUC in rat at 15 mg/kg, po; format: ADME, organism-based, Plasma; set-up: dose 15 mg/kg, route oral; conditions: in vivo; procedure, shortened: as §5
[31] = Cmax in rat at 15 mg/kg, po; format: ADME, organism-based; set-up: dose 15 mg/kg, route oral; conditions: in vivo; procedure, shortened: as §5
Mus musculus [32] = assay: Toxicity in mouse C26 cells xenografted Balb/C mouse assessed as body weight changes at 10 mg/kg, iv dosed every 2 days for 8 days; format: organism-based; set-up: dose 10 mg/kg, route intravenous; conditions: in vivo; procedure, shortened: as §4
Mus musculus [33] = assay: Toxicity in human A2780S cells xenografted Balb/C mouse assessed as body weight changes at 10 mg/kg, iv dosed every 2 days for 8 days; format: organism-based, A2780; set-up: dose 10 mg/kg, route intravenous; conditions: in vivo; procedure, shortened: as §4
Mus musculus [34] = assay: Toxicity in cisplatin-resistant human […] cells xenografted Balb/C mouse assessed as body weight changes at 10 mg/kg, iv dosed every 2 days for 7 days; format: organism-based, A2780cisR; set-up: dose 10 mg/kg, route intravenous; conditions: in vivo; procedure, shortened: as §4
Mus musculus [35] = assay: Toxicity in human HepG2 cells xenografted Balb/C mouse assessed as body weight changes at 25 mg/kg, po dosed every 2 days for 11 days; format: organism-based; set-up: dose 25 mg/kg, route oral; conditions: in vivo; procedure, shortened: as §4
Mus musculus [36] = assay: Toxicity in mouse C26 cells xenografted Balb/C mouse assessed as mortality level at 10 mg/kg, iv dosed every 2 days for 8 days; format: organism-based; set-up: dose 10 mg/kg, route intravenous; conditions: in vivo; procedure, shortened: as §1
Mus musculus [37] = assay: Toxicity in human HepG2 cells xenografted Balb/C mouse assessed as mortality level at 5 mg/kg, iv dosed every 2 days for 11 days; format: organism-based; set-up: dose 5 mg/kg, route intravenous; conditions: in vivo; procedure, shortened: as §1
HepG2 [38] = assay: Antitumor activity against human HepG2 cells xenografted in Balb/C mouse assessed as tumor mass changes at 5 mg/kg, iv dosed every 2 days for 11 days; format: functional; procedure, shortened: as §2
[39] = Antiproliferative activity against adriamycin resistant human MCF7/ADR cells assessed as inhibition of cell proliferation after 48 hrs by MTT assay; format: functional, cell-based; conditions: NCI/ADR-RES; procedure, shortened: as §3
Mus musculus [40] = assay: Toxicity in human HepG2 cells xenografted Balb/C mouse assessed as body weight changes at 5 mg/kg, iv dosed every 2 days for 11 days; format: organism-based; set-up: dose 5 mg/kg, route intravenous; conditions: in vivo; procedure, shortened: as §4

CC(=O)O[C@H]1C(=O)[C@@]2(C)[C@H]([C@H](OC(=O)c3ccccc3)[C@]3(O)C[C@H](OC(=O)[C@H](O)[C@@H](NC(=O)c4ccccc4)c4ccccc4)C(C)=C1C3(C)C)[C@]1(OC(C)=O)CO[C@@H]1C[C@@H]2O [PACLITAXEL]
Activity (Mus musculus [1]): Non-toxic
Activity [2]: 76%
Activity [3]: 69%
IC50 (HepG2 [4]; Homo sapiens, HepG2, 48 h): 38 nM
IC50 [5]: 210 nM
IC50 [6]: 16 nM
IC50 [7]: 24 nM
IC50 (NCI-H358): 2 nM
IC50 (MCF7): 132 nM
IC50 [8]: 4 nM
IC50 (AGS): 8 nM
IC50 (U-251): 23 nM
IC50 [9]: 107 nM
IC50 [10]: 266 nM
Activity (Mus musculus [11]): -3.7%
Activity (Mus musculus [12]): -5.6%
Activity (Mus musculus [13]): Non-toxic

COc1ccc(/C=C/C(=O)c2ccc(OC)c3c2OC(C)(C)C=C3)cc1N.Cl
Activity (Mus musculus [14]): Non-toxic
Activity (Mus musculus [15]): Non-toxic
Activity (Mus musculus [16]): Non-toxic
Activity [17]: 86%
Activity [18]: 61%
Activity [19]: 51%
Activity (HepG2 [20]): 78%
IC50 (HepG2 [4]; hepg2): 9 nM
solubility kinetic [21]: 64 µg/mL
MTD [22]: 250 mg/kg
CL (Rattus norvegicus [23]): 50 mL/min/kg
Vd [24]: 31 L/kg
AUC (Rattus norvegicus [25]): 973 ng·h/mL
Cmax [26]: 1510 ng/mL
bioavailability [27]: 47%
CL (Rattus norvegicus [28]): 123 mL/min/kg
Vdss (Rattus norvegicus [29]): 47 L/kg
AUC (Rattus norvegicus [30]): 2260 ng·h/mL
Cmax [31]: 449 ng/mL
Activity (Mus musculus [32]): 0.8%
Activity (Mus musculus [33]): -2.5%
Activity (Mus musculus [34]): 1%
Activity (Mus musculus [35]): 7.6%
Activity (Mus musculus [36]): Non-toxic

COc1cccc2c1C(=O)c1c(O)c3c(c(O)c1C2=O)C[C@@](O)(C(=O)CO)C[C@@H]3O[C@H]1C[C@H](N)[C@H](O)[C@H](C)O1.Cl [DOXORUBICIN HYDROCHLORIDE]
Activity (Mus musculus [37]): Non-toxic
Activity (HepG2 [38]): 61%
IC50 [39]: 5300 nM
Activity (Mus musculus [40]): 0.5%
